In assay [1] the target is Pyruvate kinase PKM (Homo sapiens) (UniProt P14618). The assay can be described thus: Inhibition human pyruvate kinase M1 at 10 uM. In outline:
(§1)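 His-tagged recombinant human PK isoforms were used. Compounds were diluted in 100% DMSO and tested at 10 µM, the highest concentration tested. Values are percent inhibition of enzymatic activity.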

In assay [2] the target is Pyruvate kinase PKLR (Homo sapiens) (UniProt P30613). Nature of the assay: Inhibition human pyruvate kinase L at 10 uM. In outline:
as §1

The target in assay [3] is Pyruvate kinase PKM (Homo sapiens) (UniProt P14618). The assay can be described thus: Inhibition human pyruvate kinase M2 at 10 uM. In outline: as §1
Assay [4] deals with Pyruvate kinase PKLR (Homo sapiens) (UniProt P30613). Nature of the assay: Inhibition human pyruvate kinase R at 10 uM. In outline: as §1
Assay [5] can be described thus: Inhibition of methicillin-resistant Staphylococcus aureus pyruvate kinase. In outline: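 His-tagged MRSA PK. Compounds diluted in 100% DMSO. IC50 calculated from a triplicate 15-point titration.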
Assay [6] relates to Staphylococcus aureus. The assay can be described thus: Inhibition of methicillin-resistant Staphylococcus aureus pyruvate kinase at 10 uM. Put shortly:
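His-tagged MRSA PK. Compounds diluted in 100% DMSO. Percent inhibition reported at the highest concentration tested, 10 µM.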

Assay [7] relates to Staphylococcus aureus. Nature of the assay: Antibacterial activity against Staphylococcus aureus ATCC 29213 by two fold serial dilution method. Format: functional.

The structures appear in SMILES notation. ≈ marks a conversion by molar mass, not a printed value. Some results are limits rather than exact numbers.

The inhibition is the relative decrease from the control value, in per cent. A word on the IC50: it is the concentration at which inhibition is half-maximal.

Pyruvate kinase PKLR (Homo sapiens), sequence (P30613 whole entry, looked up): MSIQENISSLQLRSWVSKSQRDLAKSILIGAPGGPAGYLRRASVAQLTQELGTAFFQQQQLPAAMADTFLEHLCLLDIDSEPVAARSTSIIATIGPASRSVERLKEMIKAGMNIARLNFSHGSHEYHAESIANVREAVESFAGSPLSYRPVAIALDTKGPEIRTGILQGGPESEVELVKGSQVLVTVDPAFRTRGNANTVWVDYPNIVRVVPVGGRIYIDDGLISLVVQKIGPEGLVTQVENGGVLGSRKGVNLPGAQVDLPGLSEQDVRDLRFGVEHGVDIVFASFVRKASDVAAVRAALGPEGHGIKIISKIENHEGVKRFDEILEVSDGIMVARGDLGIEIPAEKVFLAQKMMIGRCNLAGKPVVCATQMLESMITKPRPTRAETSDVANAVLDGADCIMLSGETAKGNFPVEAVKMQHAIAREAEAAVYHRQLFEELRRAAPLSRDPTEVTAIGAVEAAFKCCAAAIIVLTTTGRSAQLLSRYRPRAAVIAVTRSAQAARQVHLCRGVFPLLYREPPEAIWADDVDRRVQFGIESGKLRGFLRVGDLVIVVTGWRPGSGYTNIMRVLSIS
Pyruvate kinase PKM (Homo sapiens), sequence (P14618 2-531 limits assumed): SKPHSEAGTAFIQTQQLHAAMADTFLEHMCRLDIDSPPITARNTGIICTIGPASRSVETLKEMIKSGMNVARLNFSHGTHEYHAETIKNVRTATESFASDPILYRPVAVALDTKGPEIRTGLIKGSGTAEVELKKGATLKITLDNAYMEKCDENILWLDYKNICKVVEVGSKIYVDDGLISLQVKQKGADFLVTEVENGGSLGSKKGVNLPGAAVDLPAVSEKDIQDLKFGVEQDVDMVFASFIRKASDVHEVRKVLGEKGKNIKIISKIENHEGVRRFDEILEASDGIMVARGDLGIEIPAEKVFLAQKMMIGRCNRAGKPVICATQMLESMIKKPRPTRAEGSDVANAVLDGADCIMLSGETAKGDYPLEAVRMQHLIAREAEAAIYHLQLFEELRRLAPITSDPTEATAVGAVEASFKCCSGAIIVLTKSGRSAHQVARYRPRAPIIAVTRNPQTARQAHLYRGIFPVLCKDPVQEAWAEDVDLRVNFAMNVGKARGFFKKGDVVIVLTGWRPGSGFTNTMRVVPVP

For the molecule `Brc1ccc2[nH]c(-c3cc4cc(Br)ccc4[nH]3)cc2c1`, the inhibition in assay [1] worked out at 12.3%; in assay [2], 9.8%; in assay [3], 0.5%; in assay [4], 24.4%; in assay [6], 71%. Moreover, the IC50 in assay [5] (read-out: IC50) came out at 3 nM.
As to `CN1CCN(CCn2c(-c3cc4ccc(Br)cc4[nH]3)cc3cc(Br)ccc32)CC1`, the “MIC>98” value in assay [7] worked out at 4 µg/mL (≈ 7.75 µM). For the same molecule, the inhibition in assay [1] is 3.2%; in assay [2], 16.8%; in assay [3], 1.7%; in assay [4], 26.1%; in assay [6] it was 100%. Also, the IC50 in assay [5] (read-out: IC50) was determined as 2 nM.
In the case of `Brc1ccc2c(c1)cc(-c1cc3ccc(Br)cc3[nH]1)n2CCN1CCOCC1`, the “MIC>98” value in assay [7] was over 64 µg/mL. Moreover, the inhibition was 13.1% in assay [1]; 32.1% in assay [2]; 3.5% in assay [3]; 50.7% in assay [4]; 101% in assay [6]. The IC50 in assay [5] (read-out: IC50) is 1.2 nM.
Consider `Brc1ccc2[nH]c(-c3cc4ccccc4[nH]3)cc2c1`, for which the inhibition in assay [6] worked out at 36%.
On to `Brc1ccc2cc(C#Cc3cc4ccc(Br)cc4[nH]3)[nH]c2c1`, for which the “MIC>98” value in assay [7] was over 64 µg/mL. The IC50 in assay [5] (read-out: IC50) turned out to be 2.4 nM.
For the molecule `Brc1ccc2[nH]c(CCc3cc4ccc(Br)cc4[nH]3)cc2c1`, the “MIC>98” value in assay [7] was over 64 µg/mL. In addition, the IC50 in assay [5] (read-out: IC50) stood at 6.3 nM.
Turning to `Brc1ccc2cc(-c3cccc(-c4cc5ccccc5[nH]4)c3)[nH]c2c1`, the inhibition in assay [6] amounted to 36%.
For `Brc1ccc2[nH]c(-c3nc4ccccc4s3)cc2c1`, the “MIC>98” value in assay [7] is over 64 µg/mL. Also, in assay [5] (read-out: IC50), the IC50 was 358 nM.
For `Brc1ccc2[nH]c(/C=C/c3cc4ccc(Br)cc4[nH]3)cc2c1`, the “MIC>98” value in assay [7] is over 64 µg/mL. In addition, the IC50 in assay [5] (read-out: IC50) was 4.1 nM.
For `Brc1ccc2cc(-c3cc4cc(-c5ccccc5)ccc4[nH]3)[nH]c2c1`, the “MIC>98” value in assay [7] was over 64 µg/mL. Also, in assay [5] (read-out: IC50), the IC50 was determined as 2.2 nM.
As for `Brc1ccc2cc(C#Cc3cc4ccccc4[nH]3)[nH]c2c1`, the “MIC>98” value in assay [7] is over 64 µg/mL. In addition, the IC50 in assay [5] (read-out: IC50) worked out at 7.1 nM.
As for `Brc1cc2cc(-c3cc4ccccc4[nH]3)[nH]c2cc1Br`, the inhibition in assay [6] was 39%.
For `Brc1ccc2cc(/C=C/c3cc4ccc(Br)cc4[nH]3)[nH]c2c1`, the “MIC>98” value in assay [7] was over 64 µg/mL. Moreover, in assay [5] (read-out: IC50), the IC50 amounted to 3.9 nM.
In the case of `Brc1ccc2cc(-c3cc4ccccc4s3)[nH]c2c1`, in assay [7], the “MIC>98” value is over 64 µg/mL. In assay [5] (read-out: IC50), the IC50 came to 14 nM.
For the molecule `O=C(Cn1c(-c2cc3ccc(Br)cc3[nH]2)cc2cc(Br)ccc21)N1CCOCC1`, the “MIC>98” value in assay [7] is over 64 µg/mL. In assay [5] (read-out: IC50), the IC50 was 6 nM.
As for `Cn1c(-c2cc3cc(Br)ccc3[nH]2)cc2ccc(Br)cc21`, the IC50 result in assay [5] is reported as “Not Active”. In addition, the inhibition in assay [6] stood at 25%.
As for `Cn1c(C#Cc2cc3ccc(Br)cc3[nH]2)cc2ccc(Br)cc21`, the “MIC>98” value in assay [7] was over 64 µg/mL. Also, in assay [5] (read-out: IC50), the IC50 amounted to 13.7 nM.
The corresponding values for `Brc1ccc2[nH]c(-c3nc4ccc(Br)cc4s3)cc2c1` are over 64 µg/mL and 4.1 nM.
For the molecule `O=C(O)Cn1c(-c2cc3ccc(Br)cc3[nH]2)cc2cc(Br)ccc21`, the “MIC>98” value in assay [7] was over 64 µg/mL. Also, the IC50 in assay [5] (read-out: IC50) was 11.1 nM.
The corresponding values for `Brc1ccc2[nH]c(-c3cc4cc(Br)c(Br)cc4[nH]3)cc2c1` are 1 µg/mL (≈ 2.13 µM) and 1.6 nM.
Regarding `Brc1ccc2cc(-c3ccc(-c4cc5ccccc5[nH]4)cc3)[nH]c2c1`, the “MIC>98” value in assay [7] was over 64 µg/mL. The IC50 in assay [5] (read-out: IC50) was 5.6 nM.
For `Brc1ccc2cc(-c3cc4ccccc4[nH]3)[nH]c2c1`, in assay [7], the “MIC>98” value stood at 2 µg/mL (≈ 6.43 µM). Also, the IC50 in assay [5] (read-out: IC50) was determined as 21.4 nM.
With `Brc1ccc2[nH]c(-c3cc4ccccc4o3)cc2c1`, the inhibition in assay [6] was found to be 45%.
On to `Cn1c(C#Cc2cc3ccc(Br)cc3n2C)cc2ccc(Br)cc21`, for which the inhibition in assay [6] is 27%.

For the origin of these results see ChEMBL document CHEMBL3112446, “Discovery and optimization of a new class of pyruvate kinase inhibitors as potential therapeutics for the treatment of methicillin-resistant Staphylococcus aureus infections” (Bioorg Med Chem, 2014).
